# Measured values from ChEMBL document CHEMBL4765243, “Discovery of Novel Bromophenol-Thiosemicarbazone Hybrids as Potent Selective Inhibitors of Poly(ADP-ribose) Polymerase-1 (PARP-1) for Use in Cancer” (J Med Chem, 2019).
# Activity calls are given as the source filed them. The rule behind the calls is not given here.
# How the values were obtained:
# [1] = Oral bioavailability in Sprague-Dawley rat at 10 mg/kg by LC/MS/MS analysis; format: ADME, organism-based; conditions: in vivo
# In short: (§1)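 Male Sprague-Dawley rats, 4 per group, dosed once orally at 10 mg/kg or intravenously at 2 mg/kg. Blood taken from the saphenous vein for plasma. Drug levels measured by LC-MS-MS, with parameters derived by noncompartmental analysis.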
# [2] = Acute toxicity in SPF Kunming mouse assessed as mortality at 100 to 1000 mg/kg, po administered as single dose and measured upto 14 days post drug administration; format: organism-based; conditions: in vivo, 336 h, dose 100-1000 mg/kg, time <=14 day
# [3] = Toxicity in Balb/c nude mouse xenografted with human SKOV3 cells assessed as change in body weight at 50 mg/kg, po for 21 days and measured every third day; format: organism-based; conditions: in vivo, 504 h, time 21 day
# In short: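 Female BALB/c nu/nu mice, 6-8 weeks old, kept under SPF conditions. Each received 5×10^6 SK-OV-3 cells s.c. At 80–120 mm3 tumour volume, mice were split into four groups (n=6). […] Caliper measurement every three days; volume = X × (Y2/2).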
# [4] = tested on: SK-OV-3; assay: Induction of autophagy in human SKOV3 cells assessed as increase in fluorescence intensity t 10 uM incubated for 48 hrs by immunofluorescence analysis; format: functional, cell-based
# In short: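 SK-OV-3 cells on glass coverslips infected with Ad-mCherry-GFP-LC3B for 24 h. Cells then treated at 10 µM for 48 h, fixed in 4% paraformaldehyde and examined by fluorescence microscopy.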
# [5] = tested on: SK-OV-3; assay: Induction of ROS generation in human SKOV3 cells assessed as fold increase in ROS level at 2.5 uM incubated for 48 hrs by DCFH-DA staining based flow cytometry relative to control; format: functional
# [6] = Cmax in Sprague-Dawley rat at 10 mg/kg, po by LC/MS/MS analysis; format: ADME, organism-based; design: route oral, dose 10 mg/kg; conditions: in vivo; in short: as §1
compound,measurement,setting,value
COc1cc(/C=N/NC(N)=S)c(Br)c(Br)c1OC,F,[1],47.3%
same,Activity,[2],Non-Toxic
same,Activity,[3],Non-Toxic
same,Activity,[4],Active
same,fold change (FC),[5],1.76
same,Cmax,[6],19.9 nM
